Activity calls are given as the source filed them. No cut-off for these calls is given here.
Tests used:
Vaccinia virus [1] = assay: Inhibition of Vaccinia virus DNA synthesis in by rapid plate assay; type: functional, organism-based; conditions: Orthopoxvirus vaccinia
Vaccinia virus [2] = assay: Antiviral activity against Vaccinia virus WR in BSC1 cells assessed as reduction in plaque formation after 20 hrs; type: functional, organism-based; conditions: Orthopoxvirus vaccinia, BSC-1, 20 h
[3] = Cytotoxicity against african green monkey BSC1 cells after 20 hrs WST-1 based assay; type: cell-based, BSC-1; conditions: chlorocebus aethiops, read-out: TC50
Outline: (§1)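 Uninfected BS-C-1 cells in phenol red-free medium, seeded 5000 (20 h), 1000 (3-day) or 200 (5-day) cells/well, exposed next day to compound in two-fold serial dilutions (top 200 µM; 1% DMSO final) at 37°C. WST-1 added 30 min, A450 read. Triplicates; percent cytotoxicity vs DMSO fitted four-parameter sigmoidal for TC50.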

Vaccinia virus [4] = assay: Antiviral activity against Vaccinia virus WR in BSC1 cells assessed as protection from virus-induced lysis of cell monolayer after 20 hrs; type: functional, organism-based; conditions: Orthopoxvirus vaccinia, BSC-1, 20 h
Vaccinia virus [5] = assay: Antiviral activity against Vaccinia virus WR in BSC1 cells assessed as retention of antiviral potency by measuring exogenous double stranded DNA trapping; type: functional, organism-based; conditions: Orthopoxvirus vaccinia, BSC-1
Vaccinia virus [6] = assay: Antiviral activity against Vaccinia virus WR in BSC1 cells assessed as reduction in plaque formation up to 200 uM after 20 hrs; type: functional, organism-based; conditions: Orthopoxvirus vaccinia, BSC-1
Vaccinia virus [7] = assay: Antiviral activity against Vaccinia virus WR in BSC1 cells assessed as protection from virus-induced lysis of cell monolayer up to 200 uM after 20 hrs; type: functional, organism-based; conditions: Orthopoxvirus vaccinia, BSC-1
[8] = Cytotoxicity against african green monkey BSC1 cells up to 200 uM after 20 to 120 hrs WST-1 based assay; type: cell-based; conditions: chlorocebus aethiops, bsc-1; outline: as §1

| SMILES | IC50 (Vaccinia virus [1]) [µM] | EC50 (Vaccinia virus [2]) [µM] | CC50 at 20 h [3] [µM] | EC50 (Vaccinia virus [4]) [µM] | Activity (Vaccinia virus [5]) | Activity (Vaccinia virus [6]) | Activity (Vaccinia virus [7]) | Activity [8] |
| --- | --- | --- | --- | --- | --- | --- | --- | --- |
| CCN1CCCC1CNC(=O)c1ccc2c(c1)sc1nc(-c3cccc(OC)c3)cn12 (configuration not stated) | 47 | 50 | 75 | – | – | – | – | – |
| COC(=O)c1c(NC(=O)c2ccc(OC)cc2)sc2c1CCN(C(C)C)C2 | – | 25 | 87 | 40 | inactive | – | – | – |
| COc1ccc(Nc2cc(C(F)(F)F)ccc2Cl)c(C(=O)O)c1 | 29 | 100 | > 200 | – | – | – | – | – |
| CN(c1ccccc1C(=O)O)S(=O)(=O)c1ccc2c3c(cccc13)C(=O)N2 | 75 | – | > 200 | – | – | – | – | – |
| CCN(CC)CCCNc1nc2cc(OC)c(OC)cc2c2nc(-c3ccccc3)nn12 | 5.9 | – | – | – | – | inactive | inactive | Toxic |
| N=C(N)Nc1nc(-c2ccccc2)c2ccccc2n1 | 21 | 50 | 49 | – | – | – | – | – |
| N#CC1=C(SCc2ccccc2)SC(c2ccccc2O)NC1=O (configuration not stated) | 250 | 150 | > 200 | – | – | – | – | – |
| S=c1nc(-c2ccco2)c2c(=S)[nH]c(=S)[nH]c2[nH]1 | 142 | – | > 200 | – | – | – | – | – |
| CN1CCc2c(-c3cccs3)nc(OCc3ccccc3Br)c(C#N)c2C1 | 112 | 40 | 82 | – | – | – | – | – |
| C=C1C(C(=O)NCc2ccco2)C1C(=O)NCc1ccco1 (configuration not stated) | 272 | – | > 200 | – | – | – | – | – |
| CC1=NN(c2cccc(C(=O)O)c2)C(=O)/C1=C\c1ccc(-c2cccc(Cl)c2C)o1 | 14 | 50 | > 200 | – | – | – | – | – |
| O=C(O)c1cc(-c2cccs2)nc2ccc(Br)cc12 | 63 | 100 | > 200 | – | – | – | – | – |
| BrCc1ccc(-c2noc(-c3ccncc3)n2)cc1 | 1.3 | – | – | – | – | inactive | inactive | Toxic |
| COc1ccc2c(C)nc(N/C(N)=N/C(C)=O)nc2c1 | 16 | 40 | 90 | – | – | – | – | – |
| CCN1CCN(CCCNC(=O)c2ccc3c(c2)NC(=O)/C(=C\C(=O)c2ccc(OC)cc2)N3)CC1 | 36 | – | > 200 | – | – | – | – | – |
| c1ccc(CNc2ccc3c(ccc4c5ccccc5[nH]c34)n2)cc1 | 114 | 10 | 26 | – | – | – | – | – |

| SMILES | IC50 (Vaccinia virus [1]) [µM] | EC50 (Vaccinia virus [2]) [µM] | CC50 at 20 h [3] [µM] | EC50 (Vaccinia virus [4]) [µM] | Activity (Vaccinia virus [5]) | Activity (Vaccinia virus [6]) | Activity (Vaccinia virus [7]) | Activity [8] |
| --- | --- | --- | --- | --- | --- | --- | --- | --- |
| COc1ccc2c(C)nc(NC(=N)/N=C(\C)c3ccccc3C(=O)O)nc2c1 | 13 | 50 | 164 | – | – | – | – | – |
| Cc1cc(NCCN2CCCCC2)c2ccc3ccccc3c2n1 | 6 | – | – | – | – | inactive | inactive | Toxic |
| CC1CCCC(C)N1CCNc1nc2ccccc2c2nc(-c3ccccc3)nn12 (configuration not stated) | 7.3 | – | – | – | – | inactive | inactive | Toxic |
| O=C(O)c1ccc2c(c1)NC(=O)C(CSCc1ccccc1Cl)N2 (configuration not stated) | 450 | – | > 200 | – | – | – | – | – |
| C/N=C1/c2c(C)c3cc(OC)ccc3n2CCN1C | 89 | 75 | > 200 | – | – | – | – | – |
| CN(C)CC/N=c1\cc(-c2ccccc2)oc2ccc(Cl)cc12 | 6.7 | – | – | – | – | inactive | inactive | Toxic |
| O=C(O)C1Nc2ccccc2C2C=CCC12 (configuration not stated) | > 400 | – | > 200 | – | – | – | – | – |
| O=C(NCCCN1CCCC1)c1cc2c(Cl)nc3ccccc3c2s1 | 10 | – | – | – | – | inactive | inactive | Toxic |
| c1ccc2nc3c(nc2c1)c1ccccc1n3CCN1CCOCC1 | 28 | 30 | 72 | – | – | – | – | – |
| CC[n+]1cc(/C=C2\SC=CN2C)c(C)c2cc(OC)c3ccccc3c21 | 3.5 | – | – | – | – | inactive | inactive | Toxic |
| CC1CCN(CCCNC(=O)c2cc3c(=O)n(C)c4ccccc4c3s2)CC1 | 19 | – | 75 | – | – | – | – | – |
| O=C1NC(=S)N(c2ccccc2)C(=O)/C1=C\C=C\c1ccco1 | 143 | 50 | > 200 | – | – | – | – | – |
| O=C(/C=C/c1ccco1)/C=C/c1ccco1 | 25 | 75 | > 200 | – | – | – | – | – |
| Nc1[nH]c(=S)sc1C(=O)Nc1nccs1 | 41 | – | > 200 | – | – | – | – | – |
| COc1ccc2c(c1)C=C/C(=C\c1sc3ccccc3[n+]1C)N2C.[Cl-] | 4 | – | – | – | – | inactive | inactive | Toxic |
| CN(C)CCN(C(=O)c1ccco1)c1nc2cc3c(cc2s1)OCO3 | 29 | 100 | > 200 | – | – | – | – | – |

Reference: ChEMBL document CHEMBL1140145, “Identification of non-nucleoside DNA synthesis inhibitors of vaccinia virus by high-throughput screening” (J Med Chem, 2008)
